In ChEMBL document CHEMBL1134482, “Ether phospholipid-AZT conjugates possessing anti-HIV and antitumor cell activity. Synthesis, conformational analysis, and study of their thermal effects on membrane bilayers” (J Med Chem, 2001):

What was measured:
CCRF-CEM [1] = assay: Concentration required to protect CEM/0 cells against the cytopathicity of HIV-2 by 50%.; format: functional, cell-based; details: Homo sapiens
Method in brief: (§1)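 CEM cells (wild-type, or TK-deficient for the HIV-2 CEM/TK- line) were infected with HIV-1 or HIV-2. EC50 was taken as the concentration protecting the cells from virus-induced cytopathicity by 50%. Values are averages of at least two separate experiments.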

L1210/TK- = assay: Inhibitory effect of compound on the proliferation of murine leukemia cells L1210/TK-; format: functional, cell-based; details: Mus musculus
Method in brief: (§2)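 Murine L1210/0, L1210/TK- leukemia cells or FM3A/0 mammary carcinoma cells were incubated with the compound for 2 days at 37 °C. IC50 was the concentration reducing the total number of viable cells by 50%.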

CCRF-CEM [2] = assay: Concentration required to reduce CEM/0 cell viability by 50%; format: functional; details: Homo sapiens
Method in brief: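 Uninfected CEM/0 T-lymphocytes were exposed to the compound. CC50 was the concentration reducing CEM cell viability by 50%. Values are averages of at least two separate experiments.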

MOLT-4 = assay: Inhibitory effect of compound on the proliferation of human T-lymphocyte cells Molt4/C8; format: functional, cell-based
Method in brief: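 Human Molt4/C8 T-lymphoblast cells were incubated with the compound for 3 days at 37 °C. IC50 was the concentration cutting the total viable cell number by 50%.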

CCRF-CEM [3] = assay: Concentration required to protect CEM/0 cells against the cytopathicity of HIV-1 by 50%.; format: functional, cell-based; details: Homo sapiens; method in brief: as §1
FM3A = assay: Inhibitory effect of compound on the proliferation of murine mammary carcinoma cells FM3A/0; format: functional, cell-based; details: Mus musculus; method in brief: as §2
CEM-TK(-) = assay: Concentration required to protect CEM/TK cells against the cytopathicity of HIV-2 by 50%; format: functional, cell-based; details: Homo sapiens; method in brief: as §1
L1210 = assay: Inhibitory effect of compound on the proliferation of murine leukemia cells L1210/0.; format: functional, cell-based; details: Mus musculus; method in brief: as §2

Row | SMILES | EC50 (CCRF-CEM [1]) [nM] | IC50 (L1210/TK-) [µM] | CC50 (CCRF-CEM [2]) [µM] | IC50 (MOLT-4) [µM] | EC50 (CCRF-CEM [3]) [nM] | IC50 (FM3A) [µM] | EC50 (CEM-TK(-)) [µM] | IC50 (L1210) [µM]
1 | CCCCCCCCCCCCCCCCOCC(COP(=O)(O)OCC1OC(n2cc(C)c(=O)[nH]c2=O)CC1N=[N+]=[N-])OC (stereo not drawn) | 80 | 33.6 | 34.3 | 21.4 | 65 | 68.4 | > 10 | 0.98
2 | CCCCCCCCCCCCCCCCOP(=O)(O)OCC1OC(n2cc(C)c(=O)[nH]c2=O)CC1N=[N+]=[N-] (stereo not drawn) | 1000 | 165 | 161 | 144 | 580 | 133 | > 50 | 12.5
3 | Cc1cn([C@H]2C[C@H](N=[N+]=[N-])[C@@H](CO)O2)c(=O)[nH]c1=O [ZIDOVUDINE] |  | > 500 | > 500 | 62.8 | 6.4 | 203 | > 100 | 6.18
